Holding throughout (conditions): stereoisomer not certain
Assay [1] deals with T1, UniProt A2ATE5.
T1 sequence (whole entry): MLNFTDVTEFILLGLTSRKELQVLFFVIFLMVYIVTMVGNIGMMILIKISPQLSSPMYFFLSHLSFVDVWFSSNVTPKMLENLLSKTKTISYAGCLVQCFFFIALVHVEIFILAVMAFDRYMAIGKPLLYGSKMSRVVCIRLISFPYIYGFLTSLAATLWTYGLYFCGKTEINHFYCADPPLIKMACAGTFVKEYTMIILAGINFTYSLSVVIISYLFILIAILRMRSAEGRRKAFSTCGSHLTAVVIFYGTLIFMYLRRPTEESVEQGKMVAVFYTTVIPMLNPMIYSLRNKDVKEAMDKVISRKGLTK
In a few lines:
(§1)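 Assay methods differ from source to source, frequently being transient luciferase assays in mammalian cell lines. For each receptor–molecule pair, the label responsive (active) applies when the original authors judged the measured signal statistically different from baseline, and non-responsive (inactive) applies otherwise.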

Assay [2] has as its target T2, UniProt A2AVB0.
T2 sequence (whole entry): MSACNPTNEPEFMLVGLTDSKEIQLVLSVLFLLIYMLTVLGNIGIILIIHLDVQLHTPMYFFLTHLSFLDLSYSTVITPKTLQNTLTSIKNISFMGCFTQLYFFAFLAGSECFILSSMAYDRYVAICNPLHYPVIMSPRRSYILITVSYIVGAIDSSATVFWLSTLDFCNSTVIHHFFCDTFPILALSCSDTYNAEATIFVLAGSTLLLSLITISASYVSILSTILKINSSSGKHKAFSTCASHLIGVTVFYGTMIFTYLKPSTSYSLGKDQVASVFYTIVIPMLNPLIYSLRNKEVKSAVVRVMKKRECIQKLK
In short, it runs like this:
as §1

The target of assay [3] is T3, UniProt E9PVX1.
T3 sequence (whole entry): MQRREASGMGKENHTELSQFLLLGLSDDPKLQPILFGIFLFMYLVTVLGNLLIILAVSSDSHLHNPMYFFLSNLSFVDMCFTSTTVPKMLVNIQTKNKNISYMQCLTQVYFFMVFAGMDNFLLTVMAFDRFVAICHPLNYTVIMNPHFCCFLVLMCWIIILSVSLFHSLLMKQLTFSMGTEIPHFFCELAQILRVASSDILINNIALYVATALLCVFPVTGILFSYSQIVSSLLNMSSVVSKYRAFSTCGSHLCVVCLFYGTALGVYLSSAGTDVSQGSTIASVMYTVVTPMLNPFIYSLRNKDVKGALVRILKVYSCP
In a few lines:
as §1

With `C=C(CC)CCCC(C)(C)O`, the “odorant receptor agonist call” value in assay [1], in assay [2] and in assay [3] was “inactive” throughout.
Consider `CC=CC(=O)C1=C(C)CCCC1(C)C`, for which the “odorant receptor agonist call” value in assay [1], in assay [2] and in assay [3] was “inactive” in each case.
Take `CSSSC`: the “odorant receptor agonist call” value in assay [1], in assay [2] and in assay [3] was “inactive” throughout.
As for `c1ccc2ncccc2c1`, the “odorant receptor agonist call” value in assay [1], in assay [2] and in assay [3] was “inactive” throughout.
As for `CC(=O)OCc1ccc2c(c1)OCO2`, the “odorant receptor agonist call” value in assay [1], in assay [2] and in assay [3] was “inactive” each time.
`CCSCC`: the “odorant receptor agonist call” value in assay [1], in assay [2] and in assay [3] was “inactive” each time.
Consider `COc1ccccc1`, for which the “odorant receptor agonist call” value in assay [1], in assay [2] and in assay [3] was “inactive” throughout.
Regarding `CC=Cc1ccc(OC)cc1`, the “odorant receptor agonist call” value in assay [1], in assay [2] and in assay [3] was “inactive” throughout.
Take `CC(=O)OC1(C)CCC23CC1C(C)(C)C2CCC3C` (stereo unspecified): the “odorant receptor agonist call” value in assay [1], in assay [2] and in assay [3] was “inactive” throughout.
As for `CCCC=O`, the “odorant receptor agonist call” value in assay [1], in assay [2] and in assay [3] was “inactive” each time.
As for `CC(C)CCN`, the “odorant receptor agonist call” value in assay [1], in assay [2] and in assay [3] was “inactive” in each case.
For `CCCCCCCCC=CC=O`, the “odorant receptor agonist call” value in assay [1], in assay [2] and in assay [3] was “inactive” each time.
For the compound `Cc1c(C)c(C)c(C=O)c(C)c1C`, the “odorant receptor agonist call” value in assay [1], in assay [2] and in assay [3] was “inactive” throughout.
Consider `CCCCCCCCOC=O`, for which the “odorant receptor agonist call” value in assay [1], in assay [2] and in assay [3] was “inactive” throughout.
As for `Cc1ccc(C(C)C)cc1`, the “odorant receptor agonist call” value in assay [1], in assay [2] and in assay [3] was “inactive” in each case.
With `OCCCCCCCCCO`, the “odorant receptor agonist call” value in assay [1], in assay [2] and in assay [3] was “inactive” throughout.
On to `CCCCCC(C)O` (stereo unspecified), for which the “odorant receptor agonist call” value in assay [1], in assay [2] and in assay [3] was “inactive” throughout.
As to `CC=C(C)C=O`, the “odorant receptor agonist call” value in assay [1], in assay [2] and in assay [3] was “inactive” throughout.
Take `CCc1occc(=O)c1O`: in assay [1], the “odorant receptor agonist call” value was “active”. Also, the “odorant receptor agonist call” value in assay [2] and in assay [3] was “inactive” throughout.
Turning to `CCCCCC(C=O)=Cc1ccccc1`, the “odorant receptor agonist call” value in assay [1], in assay [2] and in assay [3] was “inactive” each time.
In the case of `CCOC(=O)C(C)CC` (stereo unspecified), the “odorant receptor agonist call” value in assay [1], in assay [2] and in assay [3] was “inactive” in each case.
For `OCCc1ccccc1`, the “odorant receptor agonist call” value in assay [1], in assay [2] and in assay [3] was “inactive” each time.
`CC(C)CS`: the “odorant receptor agonist call” value in assay [1], in assay [2] and in assay [3] was “inactive” throughout.
Turning to `C=CC(=C)CCC=C(C)C`, the “odorant receptor agonist call” value in assay [1], in assay [2] and in assay [3] was “inactive” each time.
As to `CCc1ccc(O)cc1`, the “odorant receptor agonist call” value in assay [1], in assay [2] and in assay [3] was “inactive” each time.
On to `CNc1ccccc1C(=O)OC`, for which the “odorant receptor agonist call” value in assay [1], in assay [2] and in assay [3] was “inactive” each time.
As for `CCCC(C)C(=O)OCC` (stereo unspecified), the “odorant receptor agonist call” value in assay [1], in assay [2] and in assay [3] was “inactive” in each case.
Take `CCCCCOC(=O)CCC`: the “odorant receptor agonist call” value in assay [1], in assay [2] and in assay [3] was “inactive” in each case.
As to `OCC=Cc1ccccc1`, the “odorant receptor agonist call” value in assay [1], in assay [2] and in assay [3] was “inactive” each time.
For the compound `Cc1ccc(C(C)C)c(O)c1`, the “odorant receptor agonist call” value in assay [1], in assay [2] and in assay [3] was “inactive” each time.
Take `CCSSCC`: the “odorant receptor agonist call” value in assay [1], in assay [2] and in assay [3] was “inactive” throughout.
On to `CC(CC=O)CCCC(C)(C)O` (stereo unspecified), for which the “odorant receptor agonist call” value in assay [1], in assay [2] and in assay [3] was “inactive” throughout.

(Values after the M2OR odorant receptor database.)
